Results reported in ChEMBL document CHEMBL1255334.
Calls of active or inactive are those of the source. The calls are words filed in the database; no cut-off is given here.

Tests used:
Type in all cases: functional, organism-based
[1] = test system: Mycobacterium tuberculosis; experiment: Antibacterial activity against Mycobacterium tuberculosis containing PZase Leu(172)>Pro mutant assessed as at 100 mg/liter
Method in brief: (§1)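 Clinical M. tuberculosis isolates first grown on Löwenstein-Jensen medium 3 to 4 weeks at 37°C. Radiometric BACTEC 460 test in acidified PZA test medium. Inoculum: ~McFarland 1 suspension grown in 12B medium until growth index (GI) >300. Paired vials per strain: drug-free control and PZA 100 mg/liter. Read when control GI reached 200. Resistant if PZA-vial GI >11% of control GI, susceptible if <9%.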

[2] = test system: Mycobacterium tuberculosis; experiment: Antibacterial activity against Mycobacterium tuberculosis containing PZase Val(125)>Phe mutant assessed as at 100 mg/liter; method in brief: as §1
[3] = test system: Mycobacterium tuberculosis; experiment: Antibacterial activity against Mycobacterium tuberculosis containing PZase Pro(54)>Leu mutant assessed as at 100 mg/liter; method in brief: as §1
[4] = test system: Mycobacterium tuberculosis; experiment: Antibacterial activity against Mycobacterium tuberculosis containing PZase Thr(47)>Ala mutant assessed as at 100 mg/liter; method in brief: as §1
[5] = test system: Mycobacterium tuberculosis; experiment: Antibacterial activity against Mycobacterium tuberculosis containing pncA gene with C insertion between nucleotide -3 and -2 assessed as at 100 mg/liter; method in brief: as §1
[6] = test system: Mycobacterium tuberculosis; experiment: Antibacterial activity against Mycobacterium tuberculosis containing pncA gene with C(174)>G mutation assessed as at 100 mg/liter; method in brief: as §1
[7] = test system: Mycobacterium tuberculosis; experiment: Antibacterial activity against Mycobacterium tuberculosis containing PZase Gly(132)>Ser mutant assessed as at 100 mg/liter; method in brief: as §1
[8] = test system: Mycobacterium tuberculosis; experiment: Antibacterial activity against Mycobacterium tuberculosis containing PZase Ser(65)>Ser mutant assessed as at 100 mg/liter; method in brief: as §1
[9] = test system: Mycobacterium tuberculosis; experiment: Antibacterial activity against Mycobacterium tuberculosis containing PZase Ser(67)>Pro mutant assessed as at 100 mg/liter; method in brief: as §1
[10] = test system: Mycobacterium tuberculosis; experiment: Antibacterial activity against Mycobacterium tuberculosis containing PZase Ser(65)>Ser frameshift mutant assessed as at 100 mg/liter; method in brief: as §1
[11] = test system: Mycobacterium tuberculosis; experiment: Antibacterial activity against Mycobacterium tuberculosis containing PZase with In-frame insertion between amino acids 148 and 149 assessed as at 100 mg/liter; method in brief: as §1
[12] = test system: Mycobacterium tuberculosis; experiment: Antibacterial activity against Mycobacterium tuberculosis containing PZase Ile(90)>Ser mutant assessed as at 100 mg/liter; method in brief: as §1
[13] = test system: Mycobacterium tuberculosis; experiment: Antibacterial activity against Mycobacterium tuberculosis containing pncA gene with G insertion between nucleotide -33 and -32 assessed as at 100 mg/liter; method in brief: as §1
[14] = test system: Mycobacterium tuberculosis; experiment: Antibacterial activity against Mycobacterium tuberculosis containing PZase Val(125)>Asp mutant assessed as at 100 mg/liter; method in brief: as §1
[15] = test system: Mycobacterium tuberculosis; experiment: Antibacterial activity against Mycobacterium tuberculosis containing PZase Gly(132)>Ala mutant assessed as at 100 mg/liter; method in brief: as §1
[16] = test system: Mycobacterium tuberculosis; experiment: Antibacterial activity against Mycobacterium tuberculosis containing PZase Thr(142)>Lys mutant assessed as at 100 mg/liter; method in brief: as §1
[17] = test system: Mycobacterium tuberculosis; experiment: Antibacterial activity against Mycobacterium tuberculosis containing PZase His(51)>Gln mutant assessed as at 100 mg/liter; method in brief: as §1
[18] = test system: Mycobacterium tuberculosis; experiment: Antibacterial activity against Mycobacterium tuberculosis containing PZase Ile(6)>Thr mutant assessed as at 100 mg/liter; method in brief: as §1
[19] = test system: Mycobacterium tuberculosis; experiment: Antibacterial activity against Mycobacterium tuberculosis containing PZase Tyr(103)>His mutant assessed as at 100 mg/liter; method in brief: as §1
[20] = test system: Mycobacterium tuberculosis; experiment: Antibacterial activity against Mycobacterium tuberculosis containing PZase Cys(138)>Tyr mutant assessed as at 100 mg/liter; method in brief: as §1
[21] = test system: Mycobacterium tuberculosis; experiment: Antibacterial activity against Mycobacterium tuberculosis containing PZase Val(155)>Gly mutant assessed as at 100 mg/liter; method in brief: as §1
[22] = test system: Mycobacterium tuberculosis; experiment: Antibacterial activity against Mycobacterium tuberculosis containing PZase Met(175)>Thr mutant assessed as at 100 mg/liter; method in brief: as §1
[23] = test system: Mycobacterium tuberculosis; experiment: Antibacterial activity against Mycobacterium tuberculosis containing PZase Arg(123)>Pro mutant assessed as at 100 mg/liter; method in brief: as §1
[24] = test system: Mycobacterium tuberculosis; experiment: Antibacterial activity against Mycobacterium tuberculosis containing PZase Pro(54)>Ser mutant assessed as at 100 mg/liter; method in brief: as §1
[25] = test system: Mycobacterium tuberculosis; experiment: Antibacterial activity against Mycobacterium tuberculosis containing PZase Phe(58)>Leu mutant assessed as at 100 mg/liter; method in brief: as §1
[26] = test system: Mycobacterium tuberculosis; experiment: Antibacterial activity against Mycobacterium tuberculosis containing pncA gene with GG insertion between nt 391 and 392 assessed as at 100 mg/liter; method in brief: as §1
[27] = test system: Mycobacterium tuberculosis; experiment: Antibacterial activity against Mycobacterium tuberculosis containing PZase Trp(68)>Arg mutant assessed as at 100 mg/liter; method in brief: as §1
[28] = test system: Mycobacterium tuberculosis; experiment: Antibacterial activity against Mycobacterium tuberculosis containing pncA gene with A(-11)>G mutation assessed as at 100 mg/liter; method in brief: as §1

`NC(=O)c1cnccn1` was tested, and the Activity [1] was “inactive”, the Activity [2] was “inactive” and the Activity [3] was “inactive”. For the same compound, the Activity [4] was “inactive”, the Activity [5] was “Active” and the Activity [6] was “inactive”. For the same compound, the Activity [7] was “inactive”, the Activity [8] was “Active” and the Activity [9] was “inactive”. For the same compound, the Activity [10] was “inactive”, the Activity [11] was “inactive” and the Activity [12] was “inactive”. For the same compound, the Activity [13] was “Active”, the Activity [14] was “inactive” and the Activity [15] was “inactive”. For the same compound, the Activity [16] was “inactive”, the Activity [17] was “inactive” and the Activity [18] was “inactive”. The Activity [19] was “inactive”, the Activity [20] was “inactive” and the Activity [21] was “inactive”. For the same compound, the Activity [22] was “inactive”, the Activity [23] was “inactive” and the Activity [24] was “inactive”. For the same compound, the Activity [25] was “inactive”, the Activity [26] was “inactive” and the Activity [27] was “inactive”. The Activity [28] was “inactive”.
